The source made the active and inactive calls. The rule behind the calls is not given here. *1 amine or outer side, *2 acyl side, *3 side chain or, on linkers, in order; H or OH if unused. Where a SMILES comes first, the peptide text is derived from it. The star is where a group is joined. NH(CH2)3O(βDGlc) = OC[C@H]1O[C@@H](OCCCN*)[C@H](O)[C@@H](O)[C@@H]1O; Glutaryl = O=C(CCCC(=O)[*:2])[*:1]

Results on two molecules are retold here after ChEMBL document CHEMBL4334452, “Monosaccharide Analogues of Anticancer Peptide R-Lycosin-I: Role of Monosaccharide Conjugation in Complexation and the Potential of Lung Cancer Targeting and Therapy” (J Med Chem, 2019).

In data set [1] the test system is A549. As to the kind of experiment: Induction of apoptosis in human A549 cells assessed as late apoptotic cells at 8 uM measured after 4 hrs by Annexin V-FITC/propidium iodide staining-based flow cytometry (reference value: 3.61%). The format is functional. The gist of the method:
(§1)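 A549 cells grown 24 h, trypsinized, then resuspended in medium with 8 µM peptide for 4 h at 37 °C. Cells washed with cold PBS, stained with Annexin V-FITC/PI, and analysed by flow cytometry.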
In general terms: In flow cytometry, cells or beads pass a laser one at a time.

The nature of data set [2]: Drug uptake in heart of Balb/c nu/nu mouse xenografted with human A549 cells expressing luciferase gene at 3 mg/kg administered intratumorally measured after 6 hrs by fluorescence assay. Type of data set: ADME, organism-based. The note with it: in vivo, other. For orientation: Xenograft models place foreign cells or tissue in a host animal.
Data set [3] in a line: Drug uptake in liver of Balb/c nu/nu mouse xenografted with human A549 cells expressing luciferase gene at 3 mg/kg administered intratumorally measured after 6 hrs by fluorescence assay. Type of data set: ADME, organism-based. The note with it: in vivo, other.
For data set [4], the system named is A549. As to the kind of experiment: Antitumor activity against human A549 cells expressing luciferase gene xenografted in Balb/c nu/nu mouse assessed as reduction in tumor volume at 3 mg/kg administered intratumorally every 3 days for four times measured on day 12 by bioluminescent imaging analysis. Type of data set: functional, organism-based. In short, it runs like this:
(§2)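 Male BALB/c nu/nu mice, 4-6 weeks old, with subcutaneous A549-luciferase xenografts. Treatment began when tumors reached 100-200 mm³, five per group. Peptide was injected intratumorally at 3 mg/kg in 100 µL every 3 days for 4 doses; 100 µL PBS was the control. Bioluminescent imaging on day 12, with tumor size and body weight monitored.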

Data set [5] has as its target T1, Solute carrier family 2, facilitated glucose transporter member 1 (Homo sapiens) (UniProt P11166).
T1 sequence (whole entry): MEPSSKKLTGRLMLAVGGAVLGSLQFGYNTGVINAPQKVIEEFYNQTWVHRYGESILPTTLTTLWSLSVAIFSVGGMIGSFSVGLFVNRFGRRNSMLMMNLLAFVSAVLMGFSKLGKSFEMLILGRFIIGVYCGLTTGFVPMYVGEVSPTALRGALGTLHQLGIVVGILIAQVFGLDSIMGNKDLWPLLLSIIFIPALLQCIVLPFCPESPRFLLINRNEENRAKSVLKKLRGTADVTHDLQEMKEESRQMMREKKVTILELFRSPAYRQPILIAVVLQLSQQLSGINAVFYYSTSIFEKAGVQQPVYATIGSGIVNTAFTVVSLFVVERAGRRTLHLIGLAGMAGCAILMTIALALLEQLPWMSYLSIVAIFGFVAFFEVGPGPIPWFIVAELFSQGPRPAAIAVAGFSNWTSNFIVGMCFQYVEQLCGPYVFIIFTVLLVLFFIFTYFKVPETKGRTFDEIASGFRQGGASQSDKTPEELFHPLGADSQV
As to the kind of experiment: Binding affinity to GLUT1 in human A549 cells assessed as cytotoxicity by measuring increase in LDH release at 25 uM measured after 2 hrs. Type of data set: cell-based. The gist of the method: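 A549 cells at 2×10^3/well, allowed to adhere overnight, then exposed to peptide over a concentration series for 2 h. LDH release measured with a kit, absorbance at 490 nm. 1% Triton X-100 taken as 100% release; n=3.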
A general note: LDH leaks from cells whose membrane has failed.

The target in data set [6] is T1, Solute carrier family 2, facilitated glucose transporter member 1 (Homo sapiens). As to the kind of experiment: Binding affinity to GLUT1 in 3D spheroids of human A549 cells assessed as cytotoxicity by measuring reduction in cell viability at 30 uM treated every 2 days for 6 days by CCK8 assay. The format is cell-based. The gist of the method:
(§3)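 A549 3D spheroids, one per well, in 10% medium with peptide at 30 µM final. Dosed at day 0, then re-added at days 2 and 4, for 6 days total. Spheroids washed thrice, then imaged and sized at days 0, 3 and 6. Viability read by CCK-8.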

Data set [7] can be described thus: Drug uptake in heart of Balb/c nu/nu mouse xenografted with human A549 cells expressing luciferase gene at 9 mg/kg, ip measured after 6 hrs by fluorescence assay. Particulars: in vivo. The format is ADME, organism-based.
Data set [8] concerns A549. Briefly: Induction of morphological changes in 3D spheroids of human A549 cells assessed as dissociation of 3D structure at 30 uM treated every 2 days for 6 days measured every 3 days during compound dosing by microscopic analysis. The format is functional, cell-based. In short, it runs like this:
as §3

The test system of data set [9] is A549. As to the kind of experiment: Induction of mitochondrial membrane potential loss in human A549 cells at 15 uM measured after 24 hrs by JC1 staining based fluorescence microscopic analysis. Type of data set: functional, cell-based. In short, it runs like this: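 A549 cells exposed to 15 µM peptide for 24 h, then stained with JC-1 kit. Monomer and aggregate emissions viewed by fluorescence microscopy; depolarization read as a rise in the green/red ratio, n=3.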

The test system of data set [10] is A549. As to the kind of experiment: Induction of apoptosis in human A549 cells assessed as necrotic cells at 8 uM measured after 4 hrs by Annexin V-FITC/propidium iodide staining-based flow cytometry (reference value: 0.51%). The format is functional. The gist of the method: as §1
For data set [11], the system named is A549. As to the kind of experiment: Induction of apoptosis in human A549 cells assessed as increase in caspase-3 activity at 15 uM measured after 24 hrs by Ac-DEVD-pNA substrate based assay relative to control. The format is functional. In short, it runs like this:
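A549 cells treated 24 h with 15 µM peptide, or medium as control. Cells lysed, and supernatant incubated with Ac-DEVD-pNA (2 mM). Absorbance read at 405 nm; activity ratio expressed against blank control, n=3.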

Data set [12] has as its system A549. As to the kind of experiment: Antitumor activity against human A549 cells expressing luciferase gene xenografted in Balb/c nu/nu mouse assessed as tumor growth inhibition at 3 mg/kg administered intratumorally every 3 days for four times measured on day 12 by bioluminescent imaging analysis. The format is functional, organism-based. In short, it runs like this:
as §2

The subject of data set [13] is A549. As to the kind of experiment: Induction of morphological changes in human A549 cells assessed as disruption of cell membrane at 15 uM measured after 24 hrs by scanning electron microscopic analysis. Type of data set: functional, cell-based. In short, it runs like this:
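A549 cells pre-seeded on mica sheets for 24 h at 37°C, then exposed to 15 μM peptide for 24 h at 37°C. Cells were PBS-washed twice, fixed in 4% paraformaldehyde for 15 min, dehydrated through graded ethanol and imaged by SEM at 15 kV. Untreated cells served as control.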

Data set [14] concerns the target T1, Solute carrier family 2, facilitated glucose transporter member 1 (Homo sapiens). As to the kind of experiment: Binding affinity to GLUT1 in human A549 cells assessed as cytotoxicity by measuring reduction in cell viability at 40 umol/L measured up to 48 hrs in presence of 10% serum by CCK8 assay relative to control. Type of data set: cell-based.
The subject of the next data set is HEK-293T. Briefly: Cytotoxicity against HEK293T cells at 12.5 uM measured after 2 hrs by LDH release assay. Type of data set: cell-based. The note with it: human.
For data set [15], the system named is A549. As to the kind of experiment: Antitumor activity against human A549 cells expressing luciferase gene xenografted in Balb/c nu/nu mouse assessed as reduction in tumor volume at 9 mg/kg, ip administered every 2 days for seven times measured on day 14 by bioluminescent imaging analysis. The format is functional, organism-based. In short, it runs like this: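 Male BALB/c nu/nu mice, 4-6 weeks old, carrying subcutaneous A549-luciferase xenografts in the right back. Dosing started when tumors reached 100-200 mm³ (day 0), five per group. Peptide was given at 9 mg/kg i.p. in 200 µL every other day for 7 doses; PBS served as control. Bioluminescent imaging on day 14; tumor size and body weight tracked. Tumors fixed in paraformaldehyde, paraffin-sectioned, TUNEL-stained.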

The test system of data set [16] is A549. As to the kind of experiment: Cytotoxicity against GLUT1 knockout out human A549 cells assessed as reduction in cell viability measured after 24 hrs by CCK8 assay. Particulars: A549, 24 h. Type of data set: functional, cell-based. In short, it runs like this: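 A549 cells with GLUT1 knocked down by RNAi oligos, about 50% knockdown versus control oligos. Cells treated with a concentration series, read by 24-h serum-free CCK-8 viability, and an IC50 derived from the dose-response curve.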

A short description of data set [17]: Drug uptake in tumor of Balb/c nu/nu mouse xenografted with human A549 cells expressing luciferase gene at 3 mg/kg administered intratumorally measured after 6 hrs by fluorescence assay. The format is ADME, organism-based, Neoplasm. Particulars: in vivo, other.

With `CC[C@H](C)[C@H](NC(=O)[C@H](Cc1ccccc1)NC(=O)[C@H](CCCNC(=N)N)NC(=O)[C@H](C)NC(=O)[C@@H](NC(=O)[C@H](CO)NC(=O)[C@H](CCCNC(=N)N)NC(=O)[C@H](CCSC)NC(=O)[C@H](C)NC(=O)[C@H](CCCNC(=N)N)NC(=O)[C@H](Cc1ccccc1)NC(=O)[C@H](Cc1c[nH]c2ccccc12)NC(=O)CNC(=O)[C@@H](N)CCCNC(=N)N)[C@@H](C)CC)C(=O)N[C@@H](C)C(=O)N[C@@H](CCCNC(=N)N)C(=O)N[C@@H](CCC(=O)O)C(=O)N[C@@H](CCCNC(=N)N)C(=O)N[C@@H](CC(C)C)C(=O)N[C@@H](CCCNC(=N)N)C(=O)N[C@@H](CCC(=O)O)C(=O)N[C@@H](Cc1cnc[nH]1)C(=O)N[C@@H](CC(C)C)C(=O)O` (H-RGWFRAMRSIARFIARERLREHL-OH), the figures for the Activity in the data set on A549 [1] and with A549 [10] were 9.87% and 0.75%, respectively. Moreover, the Drug uptake result in data set [2], in [3] and in [7] was “Active” in each case. Further, the outcome (in the data set with A549 [4]; in data set [5]; in data set [6]; in the data set with A549 [8]; in the data set with A549 [9]; in the data set on A549 [13]) was Active. Besides, the “fold change (FC)” value in the data set with A549 [11] is 1.5. In addition, in the data set with A549 [12], the TGI result is “Active”.
As a reminder, the IC50 is the concentration that inhibits the measured activity by half. As to `CC[C@H](C)[C@H](NC(=O)[C@H](Cc1ccccc1)NC(=O)[C@H](CCCNC(=N)N)NC(=O)[C@H](C)NC(=O)[C@@H](NC(=O)[C@H](CO)NC(=O)[C@H](CCCNC(=N)N)NC(=O)[C@H](CCSC)NC(=O)[C@H](C)NC(=O)[C@H](CCCNC(=N)N)NC(=O)[C@H](Cc1ccccc1)NC(=O)[C@H](Cc1c[nH]c2ccccc12)NC(=O)CNC(=O)[C@H](CCCNC(=N)N)NC(=O)CCCC(=O)NCCCO[C@@H]1O[C@H](CO)[C@@H](O)[C@H](O)[C@H]1O)[C@@H](C)CC)C(=O)N[C@@H](C)C(=O)N[C@@H](CCCNC(=N)N)C(=O)N[C@@H](CCC(=O)O)C(=O)N[C@@H](CCCNC(=N)N)C(=O)N[C@@H](CC(C)C)C(=O)N[C@@H](CCCNC(=N)N)C(=O)N[C@@H](CCC(=O)O)C(=O)N[C@@H](Cc1cnc[nH]1)C(=O)N[C@@H](CC(C)C)C(=O)O` ({NH(CH2)3O(βDGlc)-Glutaryl}-RGWFRAMRSIARFIARERLREHL-OH), the Activity in the data set on A549 [1] was 38.49%; in [14] it was 80%; in the data set on HEK-293T, “Non-Toxic”; in the data set on A549 [10], 0.57%. Moreover, the Drug uptake entry in data set [2], in data set [3], in data set [7] and in [17] was “Active” in each case. The result (with A549 [4]; in [5]; in [6]; in the data set on A549 [8]; with A549 [9]; in the data set with A549 [15]) was Active. Further, the outcome in the data set on A549 [13] was Active. Moreover, the IC50 in the data set with A549 [16] worked out at 13.4 µM. The “fold change (FC)” value in the data set on A549 [11] was found to be 1.5. Further, the TGI entry in the data set on A549 [12] is “Active”.
